High-throughput results as filed in PubChem BioAssay.
NF-kB expr up: raises NF-kB expression in human neuronal cells; NF-kB reporter expression; stronger effect = higher value; fold change at 12.5 µM; actives 1.6% (n = 190,000); AID 1239; in the data active = fold change above about 3.3
STAT1 blocker: STAT1 signaling inhibition | inhibition, % at 5.5 µM | NIH 3T3 STAT1-luciferase reporter, IFN-gamma, luminescence | actives 0.35% (n = 200,000);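 active = inhibition above a set limit, the mean inhibition across all tested compounds plus 3 SD, cut at about 34% in these data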;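 note: 0% = IFN-gamma with DMSO and 100% = IFN-gamma with 300 µM nifuroxazide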
STAT3 blocker: inhibitors of IL-6 induced STAT3 signaling. AID 862. inhibition, % at 5.5 µM. U3A cells, IL-6 STAT3-luciferase reporter, luminescence; host cell line lacks STAT1. actives 0.89% (n = 190,000);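 active = inhibition above the mean inhibition across all screened compounds plus 3 SD, cut at about 44% in these data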;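 note: 0% = DMSO only wells and 100% = 100 µM nifuroxazide control wells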
APP 5'UTR act: activates APP 5'UTR luciferase reporter | actives 1% (n = 190,000) | activation, % at 2 µM | SH-SY5Y APP 5'UTR luciferase reporter, luminescence; zero percent = DMSO vehicle wells;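 active = activation above a set limit, based on mean plus 3 SD of controls, cut at about 140% in these data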
STAT3 activator: activators of IL-6 induced STAT3 signaling; actives 0.91% (n = 190,000); AID 871; U3A cells, IL-6 STAT3-luciferase reporter, luminescence; 100% = signal with IL-6 EC80 alone; activation (% of control), % at 5.6 µM;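 active = activation above the screen-wide mean of compound activation plus 3 SD, cut at about 130% in these data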;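 note: 0% = background luminescence of wells with medium and substrate only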
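Material: human STAT1-deficient U3A cells with stable STAT3-luciferase reporter / Probe or stimulus: IL-6 stimulus at 33 ng/mL final / Schedule: 1 h compound pre-exposure, 6 h IL-6 stimulation, 37 °C / Technique: luminescence / Read-out basis: percent of IL-6-only median luminescence / Control set: IL-6-only high control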
STAT1 activator: increases IFN-gamma driven STAT1 reporter signal; NIH 3T3 STAT1-luciferase reporter, luminescence; 100% = IFN-gamma alone, no compound; activation (% of control), % at 5.5 µM; actives 2.6% (n = 200,000);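 active = activation above the screen-wide mean activation plus 3 SD, cut at about 130% in these data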;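 note: raw ratio to IFN-gamma control signal so 100% means no change and 0% no light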
The depositor's hits bear a star; x = not tested or not shown. An excerpt weighted towards active compounds, which were near 5.1% of everything screened.

SMILES	NF-kB expr up	STAT1 blocker	STAT3 blocker	APP 5'UTR act	STAT3 activator	STAT1 activator
CCC(C)NC(=O)C(Sc1ccccc1)c1ccccc1 (stereo unspecified)	0.97	-6	-1	59	104	103
CN(C)C(=O)c1ccc(NC(=O)c2ccccc2Sc2ccccc2C#N)cc1	0.93	-5	-6	3	103	105
Cc1ccc(S(=O)(=O)NCC(=O)NCC(=O)OCC(=O)NC(=O)NC(C)(C)C)cc1C	0.93	9	15	11	95	90
CS(=O)(=O)N(CC(=O)N1CCOCC1)c1cccc([N+](=O)[O-])c1	0.93	-9	0	-6	102	109
COc1cc(CN(C(=S)NCC(=O)NC2CC2)C2CCCC2)cc(OC)c1OC	1.2	9	2	0	102	92
COc1cccc(Oc2nnnn2-c2ccccc2)c1	2	-34	2	25	101	131*
COc1ccc(C2C=C(C34CC5CC(CC(C5)C3)C4)NC(=S)N2)cc1OC (stereo unspecified)	1	-1	-7	11	107	101
CC1=NN(C(C#N)c2c(C)nn(Cc3ccccc3)c2C)C(C)(C)C1 (stereo unspecified)	1.4	8	7	11	101	91
Brc1ccc(-c2nc(-c3cccnc3)no2)o1	1.2	-35	13	38	92	132*
COCC(=O)Nc1nc2ccccc2s1	1.9	-21	-11	7	109	120
CC(=O)c1cccc(NC(=O)c2cc(C(C)C)on2)c1	3.9*	-25	22	119	86	122
O=C1CCCCC1Sc1nnc(Nc2ccccc2)s1 (stereo unspecified)	3.1	-49	-12	58	112	144*
COc1cc(NC(=O)c2cccs2)c(C(=O)OCC(=O)c2cc(C)n(-c3ccccc3)c2C)cc1OC	0.45	36*	70*	-21	42	68
C(=N\Nc1nc2ccccc2[nH]1)/c1ccc2c(c1)OCO2	4.1*	-46	20	149*	91	141*
CCOC(=O)c1ccc(NC(=S)NC(=O)COc2ccccc2)cc1	1	-9	1	6	101	108
Cc1ccc2nc(SCC(=O)NCc3ccco3)c(C#N)cc2c1	2.9	-6	14	137*	92	105
Cc1cc(NCCCn2ccnc2)n2ncc(-c3ccc(Cl)cc3)c2n1	1.3	-62	-61	253*	152*	156*
Cc1ccccc1NC(=O)c1ccc(CN2CCC(Cc3ccccc3)CC2)cc1	1.1	-5	50*	11	66	105
CN(C)c1cccc(C(=O)N/N=C/c2ccccc2F)c1	5*	69*	89*	139*	28	36
CC1CC(CCC(=O)NC(=S)Nc2ccc(S(N)(=O)=O)cc2)C(=O)O1 (stereo unspecified)	1.4	-8	6	8	102	108
O=C(COn1nnc2ccccc21)NCC1CCCCC1	1.9	-31	-7	6	109	129*
Brc1ccc(C2=NC(Cc3ccccc3)CO2)cc1 (stereo unspecified)	3.3*	-20	-9	62	105	118
O=C1OC(Cc2ccccn2)C(O)=C1C1=NCCCN1 (stereo unspecified)	1.4	-12	-2	8	101	110
Cc1c(F)cccc1NS(=O)(=O)c1ccc2c(c1)NC(=O)CO2	1.1	8	-2	0	107	93
Cc1ccc2c(CN3CCC(C)CC3)cc(=O)oc2c1	4.1*	-41	-9	78	113	138*
SMILES	NF-kB expr up	STAT1 blocker	STAT3 blocker	APP 5'UTR act	STAT3 activator	STAT1 activator
C#CCSc1nnc(-c2sc(-c3ccccc3)nc2C)n1C	1.1	-8	10	11	96	108
COc1ccc(-c2nc3c4ccccc4ccn3c2C=O)cc1	1.2	5	-14	14	114	96
Cc1cc(NC(=O)CS(=O)(=O)Cc2ccccc2)no1	1.1	-5	14	-23	92	104
Cc1csc(NC(=O)c2ccccc2C(=O)O)n1	1.2	3	12	13	93	97
O=C(Nc1ccccc1)N1CCc2ccccc21	6.5*	-47	18	102	87	146*
O=C(Cc1ccccc1[N+](=O)[O-])N1CCc2ccccc2C1	1.7	-14	-30	2	128	111
Cc1cccc(S(=O)(=O)N/N=c2\sc3ccccc3n2C)c1	1.5	-8	-26	18	129	105
COc1cc(/C=C2/NC(=O)N(c3cccc(Cl)c3)C2=O)ccc1O	2.4	-39	40	-55	69	134*
CCOC(=O)Cn1cc(C#N)c2ccccc21	0.96	0	5	17	102	98
c1ccc2c(CCNc3ncnc4nc[nH]c34)cccc2c1	0.84	-1	35	11	73	102
N#Cc1ccc(-c2ccccc2)nc1SCC(=O)c1cccc(Cl)c1	1.1	-3	21	-9	91	103
CNc1ccccc1C(C)(C)c1cc(-c2cccc(Br)c2)no1	0.62	30	9	-11	96	72
CCC(=O)c1c(OCc2ccccc2)ccc2c(C)cc(=O)oc12	3.4*	-2	4	-3	98	100
Cc1nc(NCc2ccco2)c2c(C)c(C)sc2n1	1.3	-72	-47	-4	139*	193*
Cc1ccc(-c2csc(NC(=O)c3cc([N+](=O)[O-])ccc3N3CCOCC3)n2)cc1	1.2	-7	0	8	106	106
Cc1ccc(NC(=O)CCCc2ccccc2)nc1	1.2	-43	-6	73	112	138*
O=C(Cn1cc(C(F)(F)F)ccc1=O)N/N=C/c1ccccc1	1.1	-3	12	15	96	102
O=C(CSc1nc2ccc([N+](=O)[O-])cc2[nH]1)NCCc1ccccc1	0.87	2	17	0	94	98
COc1ccc(-n2cnc3cc(NCc4cccs4)ccc32)cc1	1.4	-34	-3	30	106	131*
Cc1ccccc1C1=NC(C(F)(F)F)(C(F)(F)F)c2c(n(C)c(=O)n(C)c2=O)N1	0.71	3	-3	19	105	97
Cc1ccc(-n2ncc3ccccc3c2=O)cc1Cl	4.9*	-53	16	97	91	148*
Cc1ccc(-c2nc(-c3cccnc3)no2)c(C)c1	4.8*	-54	13	144*	90	147*
CCCC(=Nc1ccccc1OC)C1=C(O)CC(c2ccccc2)CC1=O (stereo unspecified)	1.2	14	4	-3	100	88
Cc1ccnc(NC(=O)Nc2cccc(F)c2)n1	x	-52	8	150*	98	145*
CSc1nc(O)c(C2OC(=O)c3ccccc32)c(=O)[nH]1 (stereo unspecified)	1.3	4	9	-2	96	96
Cc1csc(SCC(=O)Nc2ccc3c(c2)OCCO3)n1	1.6	-39	13	37	93	132*
O=C(O)c1ccc(N/N=C/c2ccc3c(c2)OCO3)cc1	0.66	93*	80*	-31	34	13
